Consider 25 compounds from ChEMBL document CHEMBL1177810, “Acid-catalyzed synthesis of 10-substituted triazolyl artemisinins and their growth inhibitory activity against various cancer cells” (2010).

Structures are written as SMILES.

A short description of assay [1]: Cytotoxicity against human U87 cells after 72 hrs by MTT assay. The conditions noted are these: U-87 MG. The assay is classed as functional, U-87MG ATCC. Summed up:
(§1)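 Cells seeded at 5×10^3 per well in DMEM with 10% FBS, preincubated 4 h, then exposed to serial dilutions for 72 h. MTT at 1 mg/mL added for 4 h at 37 °C, formazan dissolved in DMSO, absorbance read at 570 nm. Triplicate assays; GI50 from non-linear regression of sigmoidal dose-response curves.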
A general note: Tetrazolium assays rely on reduction of a dye to a coloured formazan, in cell work by metabolically active cells.

For another assay, the system named is B16. In words: Cytotoxicity against mouse B16 cells after 72 hrs by MTT assay. The assay is classed as functional. The note with it: B16, 72 h. A digest of the protocol: as §1
A further assay has as its system DLD-1. In words: Cytotoxicity against human DLD1 cells after 72 hrs by MTT assay. The assay is classed as functional. The note with it: DLD-1, 72 h. A digest of the protocol:
as §1

Another assay has as its system SiHa. The assay can be described thus: Cytotoxicity against human SiHa cells after 72 hrs by MTT assay. The assay is classed as functional. A digest of the protocol: as §1
Assay [2] in a line: Cytotoxicity against human A172 cells after 72 hrs by MTT assay. The format is functional. The note with it: A 172, 72 h. A digest of the protocol:
as §1

A further assay deals with HeLa. The assay can be described thus: Cytotoxicity against human HeLa cells after 72 hrs by MTT assay. The assay is classed as functional. A digest of the protocol: as §1

A word on the GI50: it is the concentration giving 50% growth inhibition. For `C[C@H]1[C@H](n2nncc2-c2ccc(F)cc2)O[C@@H]2O[C@]3(C)CC[C@H]4[C@H](C)CC[C@@H]1[C@@]24OO3`, the GI50 in assay [1] stood at 90 nM; with B16, 770 nM; in the assay on DLD-1, 310 nM; in the assay with SiHa, 80 nM; in assay [2] it was 80 nM; with HeLa, 60 nM.
`C[C@H]1[C@H](n2cc(-c3ccc(F)cc3)nn2)O[C@@H]2O[C@]3(C)CC[C@H]4[C@H](C)CC[C@@H]1[C@@]24OO3`: the GI50 in assay [1] is 160 nM; in the assay on B16, 110 nM; with DLD-1, 480 nM; in the assay with SiHa, 140 nM; in assay [2] it was 130 nM; in the assay on HeLa, 50 nM.
In the case of `C[C@H]1[C@H](n2cc(-c3ccccc3C(F)(F)F)nn2)O[C@@H]2O[C@]3(C)CC[C@H]4[C@H](C)CC[C@@H]1[C@@]24OO3`, the GI50 in assay [1] is 290 nM; in the assay with B16, 340 nM; in the assay with DLD-1, 2380 nM; with SiHa, 320 nM; in assay [2], 290 nM; with HeLa, 190 nM.
Consider `CCCCCc1ccc(-c2cn([C@H]3O[C@@H]4O[C@]5(C)CC[C@H]6[C@H](C)CC[C@@H]([C@@H]3C)[C@@]46OO5)nn2)cc1`, for which the concentration for 50% growth inhibition (GI50) in assay [1] came to 270 nM; with B16 it was 340 nM; in the assay with DLD-1, 840 nM; in the assay with SiHa, 440 nM; in assay [2] it was 260 nM; in the assay with HeLa, 240 nM.
As to `C[C@@H]1[C@@H](n2cc(-c3cccc(Cl)c3)nn2)O[C@@H]2O[C@]3(C)CC[C@H]4[C@H](C)CC[C@@H]1[C@@]24OO3`, the GI50 in assay [1] worked out at 350 nM; in the assay with B16, 280 nM; in the assay with DLD-1, 1170 nM; with SiHa, 410 nM; in assay [2], 330 nM; in the assay on HeLa, 210 nM.
Consider `C[C@H]1[C@H](n2nncc2-c2cccc(Cl)c2)O[C@@H]2O[C@]3(C)CC[C@H]4[C@H](C)CC[C@@H]1[C@@]24OO3`, for which the GI50 is 100 nM in assay [1]; 100 nM in the assay with B16; 40 nM in the assay with DLD-1; 160 nM with SiHa; 130 nM in assay [2]; 60 nM in the assay with HeLa.
Turning to `COc1ccc(-c2cnnn2[C@@H]2O[C@@H]3O[C@]4(C)CC[C@H]5[C@H](C)CC[C@@H]([C@H]2C)[C@@]35OO4)cc1`, the GI50 in assay [1] was 230 nM; with B16 it was 290 nM; with DLD-1, 880 nM; in the assay with SiHa, 240 nM; in assay [2] it was 210 nM; in the assay on HeLa it was 90 nM.
For `C[C@@H]1[C@@H](n2cc(-c3ccccc3)nn2)O[C@@H]2O[C@]3(C)CC[C@H]4[C@H](C)CC[C@@H]1[C@@]24OO3`, the GI50 in assay [1] worked out at 150 nM; with B16, 200 nM; in the assay on DLD-1 it was 280 nM; in the assay on SiHa it was 140 nM; in assay [2] it was 110 nM; in the assay on HeLa, 30 nM.
In the case of `C[C@H]1[C@H](n2nncc2-c2ccccc2C(F)(F)F)O[C@@H]2O[C@]3(C)CC[C@H]4[C@H](C)CC[C@@H]1[C@@]24OO3`, the GI50 in assay [1] came to 80 nM; in the assay on B16, 80 nM; with DLD-1 it was 170 nM; with SiHa, 80 nM; in assay [2], 80 nM; with HeLa it was 70 nM.
For `C[C@H]1[C@H](n2nncc2-c2ccccc2)O[C@@H]2O[C@]3(C)CC[C@H]4[C@H](C)CC[C@@H]1[C@@]24OO3`, the GI50 was 200 nM in assay [1]; 220 nM with B16; 600 nM with DLD-1; 140 nM with SiHa; 150 nM in assay [2]; 40 nM in the assay with HeLa.
Regarding `C[C@H]1[C@H](n2cc(-c3ccccc3)nn2)O[C@@H]2O[C@]3(C)CC[C@H]4[C@H](C)CC[C@@H]1[C@@]24OO3`, the GI50 amounted to 500 nM in assay [1]; 780 nM with B16; 930 nM in the assay on DLD-1; 730 nM with SiHa; 570 nM in assay [2]; 580 nM with HeLa.
Regarding `CCCCCc1ccc(-c2cnnn2[C@@H]2O[C@@H]3O[C@]4(C)CC[C@H]5[C@H](C)CC[C@@H]([C@H]2C)[C@@]35OO4)cc1`, the GI50 in assay [1] turned out to be 90 nM; with B16, 80 nM; in the assay with DLD-1, 220 nM; in the assay with SiHa, 100 nM; in the assay with HeLa, 40 nM.
Regarding `Cc1ccc(-c2cn([C@@H]3O[C@@H]4O[C@]5(C)CC[C@H]6[C@H](C)CC[C@@H]([C@H]3C)[C@@]46OO5)nn2)cc1`, the GI50 in assay [1] came to 280 nM; with B16, 120 nM; in the assay on DLD-1, 400 nM; in the assay on SiHa it was 120 nM; in assay [2] it was 90 nM; in the assay with HeLa, 110 nM.
`CCCCCc1ccc(-c2cn([C@@H]3O[C@@H]4O[C@]5(C)CC[C@H]6[C@H](C)CC[C@@H]([C@H]3C)[C@@]46OO5)nn2)cc1`: the GI50 worked out at 70 nM in assay [1]; 70 nM in the assay with B16; 140 nM in the assay with DLD-1; 80 nM in the assay with SiHa; 70 nM in assay [2]; 90 nM with HeLa.
`COc1ccc(-c2cn([C@H]3O[C@@H]4O[C@]5(C)CC[C@H]6[C@H](C)CC[C@@H]([C@@H]3C)[C@@]46OO5)nn2)cc1`: the GI50 in assay [1] turned out to be 70 nM; in the assay on B16, 100 nM; with DLD-1 it was 220 nM; in the assay with SiHa it was 70 nM; in assay [2], 70 nM; in the assay with HeLa it was 100 nM.
For the compound `C[C@@H]1[C@@H](n2cc(-c3cc(F)cc(F)c3)nn2)O[C@@H]2O[C@]3(C)CC[C@H]4[C@H](C)CC[C@@H]1[C@@]24OO3`, the 50% growth inhibitory concentration (GI50) in assay [1] turned out to be 450 nM; with B16, 700 nM; in the assay on DLD-1, 1280 nM; in the assay on SiHa it was 460 nM; in assay [2], 540 nM; in the assay with HeLa it was 240 nM.
Turning to `C[C@@H]1[C@@H](n2cc(-c3ccc(F)cc3)nn2)O[C@@H]2O[C@]3(C)CC[C@H]4[C@H](C)CC[C@@H]1[C@@]24OO3`, the GI50 in assay [1] amounted to 630 nM; in the assay with B16 it was 840 nM; with DLD-1, 2150 nM; in the assay on SiHa, 960 nM; in assay [2], 560 nM; with HeLa it was 410 nM.
In the case of `C[C@H]1[C@H](n2nncc2-c2cc(F)cc(F)c2)O[C@@H]2O[C@]3(C)CC[C@H]4[C@H](C)CC[C@@H]1[C@@]24OO3`, the GI50 in assay [1] came out at 170 nM; with B16 it was 100 nM; with DLD-1, 170 nM; with SiHa, 70 nM; in assay [2] it was 100 nM; in the assay on HeLa it was 80 nM.
For the compound `C[C@H]1[C@H](n2cc(-c3cc(F)cc(F)c3)nn2)O[C@@H]2O[C@]3(C)CC[C@H]4[C@H](C)CC[C@@H]1[C@@]24OO3`, the GI50 in assay [1] was determined as 130 nM; in the assay with B16, 130 nM; with DLD-1, 300 nM; with SiHa, 120 nM; in assay [2] it was 140 nM; with HeLa, 50 nM.
On to `C[C@H]1[C@H](n2cc(-c3cccc(Cl)c3)nn2)O[C@@H]2O[C@]3(C)CC[C@H]4[C@H](C)CC[C@@H]1[C@@]24OO3`, for which the GI50 in assay [1] is 250 nM; in the assay with B16, 210 nM; with DLD-1 it was 290 nM; in the assay on SiHa, 240 nM; in assay [2], 310 nM; with HeLa, 90 nM.
For the compound `Cc1ccc(-c2cn([C@H]3O[C@@H]4O[C@]5(C)CC[C@H]6[C@H](C)CC[C@@H]([C@@H]3C)[C@@]46OO5)nn2)cc1`, the GI50 in assay [1] is 1340 nM; in the assay with B16, 700 nM; with DLD-1, 160 nM; with SiHa, 1580 nM; in assay [2], 1740 nM; in the assay with HeLa, 730 nM.
In the case of `Cc1ccc(-c2cnnn2[C@@H]2O[C@@H]3O[C@]4(C)CC[C@H]5[C@H](C)CC[C@@H]([C@H]2C)[C@@]35OO4)cc1`, the GI50 in assay [1] came to 110 nM; with B16, 110 nM; in the assay with DLD-1, 290 nM; in the assay on SiHa, 190 nM; in assay [2], 100 nM; with HeLa, 40 nM.
Turning to `C[C@@H]1[C@@H](n2cc(-c3ccccc3C(F)(F)F)nn2)O[C@@H]2O[C@]3(C)CC[C@H]4[C@H](C)CC[C@@H]1[C@@]24OO3`, the GI50 was determined as 530 nM in assay [1]; 480 nM in the assay on B16; 1070 nM with DLD-1; 620 nM with SiHa; 400 nM in assay [2]; 350 nM in the assay on HeLa.
For `COc1ccc(-c2cn([C@@H]3O[C@@H]4O[C@]5(C)CC[C@H]6[C@H](C)CC[C@@H]([C@H]3C)[C@@]46OO5)nn2)cc1`, the GI50 was 390 nM in assay [1]; 130 nM with B16; 490 nM with DLD-1; 360 nM with SiHa; 300 nM in assay [2]; 130 nM in the assay with HeLa.
On to `CC(=O)O[C@H]1C(=O)[C@@]2(C)[C@H]([C@H](OC(=O)c3ccccc3)[C@]3(O)C[C@H](OC(=O)[C@H](O)[C@@H](NC(=O)c4ccccc4)c4ccccc4)C(C)=C1C3(C)C)[C@]1(OC(C)=O)CO[C@@H]1C[C@@H]2O` [PACLITAXEL], for which the GI50 in assay [1] stood at 20 nM; with B16, 10 nM; in the assay with DLD-1, 10 nM; in the assay with SiHa, 30 nM; in assay [2], 10 nM; in the assay on HeLa, 20 nM.
